# Screening data deposited in PubChem by several laboratories.
# NRP1-CendR mod – modulators of CendR peptide binding to NRP-1, primary screen, biochemical, fluorescence polarization, uHTS. Neuropilin-1 (Homo sapiens), O14786. FAM-RPARPAR peptide binding to NRP-1. inhibition, % at 25 µM. 0.85% of 360,000 active. AID 602438, 2012;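 active means inhibition or corrected inhibition above about 18%, plus a signal ratio from 0.5 to 1.5, limit read from the data, passing the limit was not always enough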
# ATG4B inh – ATG4B protease inhibitors, primary screen, biochemical, fluorescence, uHTS; Cysteine protease ATG4B (Homo sapiens), Q9Y4P1; ATG4B cleavage of LC3-PLA2, NBD-HPC fluorescence, 1 h; inhibition, % at 8.33 µM; 0.51% of 340,000 active; AID 504462, 2011; in the data active means inhibition above about 40%
# Exocytosis inh – LAMP-1 surface exposure blockers, TALL-104 cells – cell-based, flow cytometry, MLPCN library, primary screen; inhibition, % at 10 µM; 0.66% of 360,000 active; AID 651702, 2012; TALL-104 LAMP-1 surface exposure; cells stimulated with thapsigargin and PMA;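 active means inhibition above about 55%, limit read from the data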
# Myeloid diff MLP – induction of myeloid progenitor differentiation, primary screen, cell-based, flow cytometry, MLPCN library | calls only at 10 µM | 1% of 360,000 active | AID 624256, 2012 | ER-HoxA9 myeloid progenitors, lysozyme-GFP differentiation;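 active means normalized GFP-positive differentiation at or above the plate's own cutoff, the solvent-only control mean plus 3 SD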;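 further: cells exposed to compound for four days before flow analysis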
# ABCB6 inh MLPCN – ABCB6 transporter inhibitors, primary screen, K562-ABCB6 cells, flow cytometry, MLPCN library | K562-ABCB6 porphyrin accumulation, 1 h; hits give low values | ATP-binding cassette sub-family B member 6 (Homo sapiens), Q9NP58 | AID 602162, 2011 | 0.19% of 360,000 active | fluorescence ratio to DMSO, % at 10 µM;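 active means fluorescence ratio to DMSO below 75%, the collection mean minus 3 SD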;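 further: signal is porphyrin accumulated inside mitochondria; 100% equals median channel fluorescence of DMSO control wells; lower ratio means ABCB6 inhibition with less porphyrin fluorescence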
# Arrestin-AP2 inh – inhibitors of beta-arrestin/AP2 binding, primary screen, biochemical, GPCR trafficking, flow cytometry; 0.31% of 340,000 active; FITC-arrestin peptide / GST-AP2 beads; AP2 beta2 appendage carries R879A mutation; beta-arrestin 1 C-terminal peptide binding to AP2 beta2-adaptin appendage (human); inhibition, % at 10 µM;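 active means inhibition above a set limit, near 3 SD of compounds lacking own fluorescence, cut at about 54% in these data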;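 further: plate controls were DMSO wells for no effect and 5 µM unlabelled arrestin peptide for full effect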
#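 System: GST-AP2 R879A glutathione beads. Medium: PBS with 0.05% Tween 20 and 0.1% BSA. Also added: FITC-arrestin peptide, 50 nM. Incubation: 12 min plus 1 h, RT. Measured by: high-throughput flow cytometry of beads, ex 488, em 535 nm. Evaluation: percent drop in bead-associated FITC signal.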
# * = called active by the depositor; i = inactive; ? = inconclusive; . = not tested or not shown; + = active, no number. An excerpt weighted towards active compounds, which were near 3.3% of everything screened.
SMILES,NRP1-CendR mod,ATG4B inh,Exocytosis inh,Myeloid diff MLP,ABCB6 inh MLPCN,Arrestin-AP2 inh
Cc1ccc(C)n1-c1c(C(=O)NN)cnn1-c1ccccc1,6,4,0,i,102,14
N#C/C(=C\Nc1ccc2cn[nH]c2c1)c1nc(-c2ccccc2)cs1,-29,-3,-2,i,182,-22
O=C(O)C(Cc1ccccc1)NS(=O)(=O)c1ccc(Cl)cc1 (centres undefined),0,4,1,i,98,0
O=C1NC(=S)S/C1=C/c1ccc(N2CCOCC2)o1,121,0,0,+,123,32
Cn1c(C(=O)NCCN2CCN(c3ccccc3F)CC2)cc2c(=O)n(C)c3ccccc3c21,5,-3,4,+,106,5
O=C(c1ccccc1NS(=O)(=O)c1ccc(Br)s1)N1CCCC1,6,0,-1,i,99,39
O=C(Nc1nccs1)c1cn(-c2ccccc2)nc1-c1ccccc1,3,-2,-1,i,89,16
COc1cc2c(cc1OC)C(=O)C(Br)CC2 (centres undefined),26*,.,100*,i,97,.
Cc1cc(N)c(C)c([N+](=O)[O-])c1C,31*,5,4,i,98,-5
COc1cc2nc(Nc3cccc(F)c3)nc(N)c2cc1OC,-5,-9,62*,i,92,31
N#CCCN(C(=O)COC(=O)c1ccc(Cl)nc1)c1ccc2c(c1)OCCO2,1,.,8,i,99,.
CC(C)(C)c1ccc(S(=O)(=O)N2CCN(CC(=O)N3CC(=O)Nc4ccccc43)CC2)cc1,-13,18,-10,i,94,1
CC(C)c1cccc(OCC(=O)Nc2ccc(S(=O)(=O)Nc3ccccn3)cc2)c1,4,-6,8,i,90,1
CNC(=O)COC(=O)Cc1ccc(Cl)cc1,-7,14,-5,i,93,6
Cc1ccc(Oc2nnc(-c3ccc(C)cc3)c3ccccc23)cc1,29*,6,0,i,97,-1
CCOc1cc(C(=O)N2CCC(CC3CC(c4ccccc4)=NO3)(C(=O)NCc3ccc(OC)cc3)CC2)cc(OCC)c1OCC (centres undefined),45*,-14,-20,i,95,-1
CC(C)Oc1ccc(N2CC(C(=O)Nc3ccc4c(c3)OCO4)CC2=O)cc1 (centres undefined),7,-2,-4,i,99,2
Cc1ccccc1C1C(C#N)=C2N=C(N)c3c(sc4c3CCCCC4)N2C2=C1C(=O)CC(C)(C)C2 (centres undefined),-36,-5,1,+,126,25
CCC1CCCCN1C(=O)CCn1ccnc1 (centres undefined),5,0,-1,i,96,25
COc1cccc(/C=N/NC(=O)c2cc3cc([N+](=O)[O-])ccc3s2)c1O,3,19,69*,?,97,12
CCOc1cc(C(=O)NCCN2CCOCC2)cc(OCC)c1OCC,26*,4,-4,i,114,5
O=C(NNC(=O)c1ccc2ccccc2c1)c1ccc(Cl)c(Cl)c1,26*,10,10,i,98,-1
COc1ccc(C(NC(=O)/C=C\c2ccco2)c2ccc(OC)c(OC)c2)cc1 (centres undefined),-42,-9,-4,i,61*,3
CCCc1[nH]n(-c2ccc([N+](=O)[O-])cc2)c(=O)c1C=NCCc1c[nH]c2ccccc12,1,2,90*,i,99,20
Cc1cc(O)c(C=O)c2c1C(=O)Oc1c(CO)c(O)c3c(c1O2)C(O)OC3=O (centres undefined),-51,86*,-2,i,94,4
C#CCOc1nc(C)cc(C)c1S(=O)(=O)c1ccccc1C,35*,0,4,i,97,-4
